Inconclusive results are not listed.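 Rule for the calls, unless noted: active = RAM network inhibition above 8.4% in each of two replicates, 3 SD over the compound average; inconclusive = above 8.4% inhibition in only one replicate; inactive = 8.4% inhibition or less in each replicate.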
Columns and labels:
[1] = S. cerevisiae growth inhibition in permissive medium (OD615), pilot counter-assay for S. cerevisiae lifespan shortening project, permissive growth control (AID 705;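 active = growth inhibition above 25% in both replicates, a cutoff set 3 SD above the mean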); details: OD615, 24 h, at 10 µM, active compounds read high
In short: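 Material: engineered DeaD yeast; Compound: one dose 10 µM, DMSO 0.25% final; Detection: absorbance (optical density) at 615 nm; Buffer or medium: permissive raffinose/galactose medium; Timing: 24 h exposure, 30 °C.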

[2] = S. cerevisiae growth inhibition in restrictive medium, OD615, pilot screen, restrictive growth control, yeast lifespan reduction project (AID 706;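 active = growth inhibition above a set limit, 3 SD over mean compound inhibition, in both replicates, cut at about 43% in these data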;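 note: modified DeaD lifespan yeast strain shifted to restrictive glucose medium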); details: OD615, 48 h, at 10 µM, active compounds read high
In short: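 Buffer or medium: restrictive glucose medium (CSMM-D); test system: modified S. cerevisiae; doses: single dose of 10 µM compound final, 0.25% DMSO; schedule: 48 h compound exposure at 30 °C; detection: absorbance (optical density) measured at 615 nm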

[3] = doxorubicin toxicity protection in MRP-1 cells – H69AR cells, CellTiter-Glo, duplicate, MRP-1 activator project, pilot screen (AID 807;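 active = viability increase at or above a cutoff of the median across tested compounds plus 3 SD, cut at about 8.5% in these data, passing the limit was not always enough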;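 note: compound pretreatment 18-22 h then 72 h combined with doxorubicin; 0% = doxorubicin alone and 100% = vehicle without doxorubicin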); details: H69AR viability with doxorubicin, CellTiter-Glo luminescence; at 10 µM; active compounds read high
[4] = viability of HCT116 without oncogenic beta-catenin – human colon tumor cells, pilot screen (AID 823;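 active = cell viability at or below a set limit in both duplicate runs, the limit being the all-compound median minus 4 SD, cut at about 23% in these data, passing the limit was not always enough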;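 note: 0% = wells killed by 20 µM Hyamine and 100% = untreated DMSO cell wells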); details: HCT116 beta-catenin knockout viability, CellTiter-Glo, 60 h; at 10 µM; active compounds read low
[5] = viability of PTEN-null HCT116 cells – cell-based, HCT116 clonal line, CellTiter-Glo, pilot screen (AID 824;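 active = viability at or below 27.92% in each of two runs, the all-compound median minus 4 SD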;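 note: 0% = 20 µM Hyamine control and 100% = vehicle cell control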); details: HCT116 PTEN-deleted viability, 60 h, at 10 µM, active compounds read low
[6] = RAM pathway blockade in budding yeast – dse1pr::URA3 reporter, 5-FOA selection, pilot screen (AID 869;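 active = inhibition over a set limit, the all-compound mean plus 3 SD, in both replicate runs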;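 note: 0% = DMSO wells with no growth and 100% = 10 µM 1-NA-PP1 with full growth; RAM network block rescues cells from 5-FOA so hits raise OD615 growth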); details: S. cerevisiae dse1pr::URA3 5-FOA growth, OD615, 2 d; at 10 µM; active compounds read high; strain carries analog-sensitive mutant Cbk1 kinase
[7] = RAM signaling pathway blockade in yeast – S. cerevisiae, Pdr1DBD-CYC8 efflux-inhibited sensitized strain, primary screen (AID 1298);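 note: 0% = DMSO untreated cells without growth and 100% = 10 µM 1-NA-PP1 full growth; higher means more yeast growth rescued from 5-FOA killing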; details: S. cerevisiae cbk1-as DSE1-URA3 strain, 5-FOA growth OD615, 2 d; at 50 µM; active compounds read high

O=C(CSc1nnnn1-c1cccc2c1CCCC2)N1CCOCC1
inactive: growth inhibition [1] -3.82% | growth inhibition [2] -27.1% | viability increase [3] -3.02% | viability [4] 95.4% | viability [5] 94.5% | inhibition [6] 0.68% | RAM network inhibition [7] 2.95%

Cc1onc(-c2ccccc2)c1C(=O)N1CCN(C/C=C/c2ccccc2)CC1
inactive: growth inhibition [1] -2.69% | growth inhibition [2] 5.24% | viability increase [3] -5.02% | viability [4] 78.9% | viability [5] 75.6% | inhibition [6] 2.72% | RAM network inhibition [7] 3.92%

COCc1nc(-c2ccc(-c3ccc(OC)cc3)nc2OC)no1
inactive: growth inhibition [1] 11.9% | growth inhibition [2] 3.28% | viability increase [3] -0.98% | viability [4] 71% | viability [5] 72.2% | inhibition [6] 1% | RAM network inhibition [7] 2.1%

Cc1nc(Nc2nc3ccccc3o2)nc2c1CCC2
inactive: growth inhibition [1] 9.76% | growth inhibition [2] 16.7% | viability increase [3] -1.82% | viability [4] 77.7% | viability [5] 76% | inhibition [6] 0.225% | RAM network inhibition [7] -0.26%

Cc1c(C(=O)NCC2CCCO2)oc2ccc(S(=O)(=O)N3CC(C)CC(C)C3)cc12 (configuration not stated)
inactive: growth inhibition [1] -2.38% | growth inhibition [2] 14.2% | viability increase [3] -4.71% | viability [4] 44.5% | viability [5] 38.1% | inhibition [6] 3.72% | RAM network inhibition [7] 4.28%

COc1ccc(OC)c(NC(=O)c2cnc3n(c2=O)CCS3)c1
inactive: growth inhibition [1] -1.9% | growth inhibition [2] -0.45% | viability increase [3] -1.5% | viability [4] 100% | viability [5] 95.9% | inhibition [6] 2.48% | RAM network inhibition [7] 7.21%

CCC(C)[C@@H](C(=O)Nc1ccc2c(c1)OCO2)N1Cc2ccccc2C1=O (some centres not stated)
inactive: growth inhibition [1] -14.7% | growth inhibition [2] -13.5% | viability increase [3] -2.97% | viability [4] 91.5% | viability [5] 75.1% | inhibition [6] 0.51% | RAM network inhibition [7] 4.42%

Cc1ccc(NC2=CC(=O)CC(c3ccco3)C2)c(N)c1 (configuration not stated)
inactive: growth inhibition [1] -4.58% | growth inhibition [2] 5.45% | viability increase [3] -4.41% | viability [4] 81.2% | viability [5] 86.5% | inhibition [6] 0.07% | RAM network inhibition [7] 2.43%

COc1ccc(Nc2cc(C)nc3nc(C)nn23)cc1Cl
inactive: growth inhibition [1] 0.45% | growth inhibition [2] 13.4% | viability increase [3] -3.91% | viability [4] 101% | viability [5] 93.5% | inhibition [6] -0.465% | RAM network inhibition [7] -0.01%

O=C(NCc1ccccn1)C1CC(=O)N(C2CCCC2)C1 (configuration not stated)
inactive: growth inhibition [1] -5.27% | growth inhibition [2] 4.21% | viability increase [3] 1.73% | viability [4] 103% | viability [5] 96.9% | inhibition [6] 1.5% | RAM network inhibition [7] 2.33%

COc1ccc(CCNC(=O)c2ccco2)cc1
inactive: growth inhibition [1] 13.4% | growth inhibition [2] 8.97% | viability increase [3] -2.79% | viability [4] 107% | viability [5] 91.8% | inhibition [6] 1.58% | RAM network inhibition [7] -1.03%

Cc1ccc(Nc2cc(C)nc3nc(C)nn23)cc1
inactive: growth inhibition [1] -3.6% | growth inhibition [2] -11.9% | viability increase [3] -3.16% | viability [4] 97.4% | viability [5] 95.7% | inhibition [6] 2.35% | RAM network inhibition [7] 3.26%

O=c1c2[nH]c3ccc(F)cc3c2ncn1CCN1CCN(Cc2ccccc2)CC1
inactive: growth inhibition [1] -2.19% | growth inhibition [2] 1.39% | viability increase [3] -3.25% | viability [4] 86.3% | viability [5] 80.3% | inhibition [6] 1.52% | RAM network inhibition [7] 1.11%

O=C(c1cc(F)c(F)cc1Cl)N1CCCCC1
inactive: growth inhibition [1] -2.35% | growth inhibition [2] 1.34% | viability increase [3] -1.35% | viability [4] 92.1% | viability [5] 90.6% | inhibition [6] 2.08% | RAM network inhibition [7] 2.31%

Cc1c(N=C2C(=O)Nc3ccccc32)c(=O)n(-c2ccccc2)n1C
inactive: growth inhibition [1] -1.19% | growth inhibition [2] 0.225% | viability increase [3] -2.29% | viability [4] 108% | viability [5] 90.3% | inhibition [6] 0.61% | RAM network inhibition [7] 1.79%

CN(C)C(CNC(=O)c1cccs1)c1cccnc1 (configuration not stated)
inactive: growth inhibition [1] -14.2% | growth inhibition [2] -20.4% | viability increase [3] -0.5% | viability [4] 105% | viability [5] 97.4% | inhibition [6] 3.75% | RAM network inhibition [7] 0.26%

CC(Oc1ccccc1F)C(=O)NCCN1CCCCC1 (configuration not stated)
inactive: growth inhibition [1] -9.04% | growth inhibition [2] -8.32% | viability increase [3] -0.4% | viability [4] 91.9% | viability [5] 93.6% | inhibition [6] 0.865% | RAM network inhibition [7] 3.01%

O=C(C1CCN(S(=O)(=O)c2cccc3cccnc23)CC1)N1CCCC1
inactive: growth inhibition [1] 11.8% | growth inhibition [2] 7.97% | viability increase [3] -3.23% | viability [4] 97% | viability [5] 87.9% | inhibition [6] 1.52% | RAM network inhibition [7] 0.06%

CCCOC(=O)c1ccc(NC(=O)C2C3C=CC(O3)C2C(=O)O)cc1 (configuration not stated)
inactive: growth inhibition [1] -8.39% | growth inhibition [2] -22.8% | viability increase [3] -1.49% | viability [4] 101% | viability [5] 95.4% | inhibition [6] 1.27% | RAM network inhibition [7] 0.36%

Cc1ccc2c(c1)C(c1ccc(F)cc1)N(C(=O)C1CC1)CC(=O)N2 (configuration not stated)
inactive: growth inhibition [1] -3.41% | growth inhibition [2] -4.04% | viability increase [3] -1.19% | viability [4] 83% | viability [5] 75.2% | inhibition [6] -0.015% | RAM network inhibition [7] 1.7%

CCCCCCn1c(CN2CCN(CCO)CC2)nc2c1c(=O)n(C)c(=O)n2C
inactive: growth inhibition [1] -6.85% | growth inhibition [2] -11.2% | viability increase [3] -4.86% | viability [4] 86.2% | viability [5] 89.4% | inhibition [6] 2.5% | RAM network inhibition [7] 2.43%

COC(=O)c1c(N2C(=O)CCC2=O)sc2c1CCCC2
inactive: growth inhibition [1] -1.48% | growth inhibition [2] 0.535% | viability increase [3] -2.89% | viability [4] 102% | viability [5] 93.4% | inhibition [6] 1.26% | RAM network inhibition [7] -1.57%

O=C(Cn1cnc2c(nnn2-c2ccccc2)c1=O)N1CCCc2ccccc21
inactive: growth inhibition [1] -10% | growth inhibition [2] -10.4% | viability increase [3] 0.06% | viability [4] 101% | viability [5] 101% | inhibition [6] 1.55% | RAM network inhibition [7] 5.32%

Cc1cc(NS(=O)(=O)c2ccc(NC(=O)c3cnc4scc(C)n4c3=O)cc2)nc(C)n1
inactive: growth inhibition [1] -8.46% | growth inhibition [2] -14.3% | viability increase [3] -2.16% | viability [4] 102% | viability [5] 98.5% | inhibition [6] 1.31% | RAM network inhibition [7] 4.17%

COc1ccc(C2N3CC4(C)CN2CC(C)(C3)C4)cc1OC (configuration not stated)
inactive: growth inhibition [1] -3.73% | growth inhibition [2] -17.4% | viability increase [3] -0.73% | viability [4] 105% | viability [5] 101% | inhibition [6] 1.08% | RAM network inhibition [7] 0.83%

CCCCNC(=O)CS(=O)Cc1nc(-c2cccs2)oc1C (configuration not stated)
inactive: growth inhibition [1] -3.47% | growth inhibition [2] 21.5% | viability increase [3] -0.37% | viability [4] 97.6% | viability [5] 95.7% | inhibition [6] 1.57% | RAM network inhibition [7] 0.54%

CCCCCn1c(SCCOCC)nc2c1c(=O)[nH]c(=O)n2C
inactive: growth inhibition [1] -10.1% | growth inhibition [2] -15.6% | viability increase [3] -0.61% | viability [4] 96.2% | viability [5] 97.2% | inhibition [6] 1.75% | RAM network inhibition [7] 4.65%

Cc1nc(CNS(=O)(=O)c2ccccc2F)cs1
inactive: growth inhibition [1] -2.92% | growth inhibition [2] 0.715% | viability increase [3] -0.6% | viability [4] 94.1% | viability [5] 91.5% | inhibition [6] 0.335% | RAM network inhibition [7] -0.57%

NC(=O)c1ccsc1NC(=O)C1CC1
inactive: growth inhibition [1] -0.315% | growth inhibition [2] 0.175% | viability increase [3] -2.38% | viability [4] 103% | viability [5] 100% | inhibition [6] 1.22% | RAM network inhibition [7] 0.32%

COc1ccc(-c2noc(-c3cccc(OC)c3OC)n2)cc1OC
inactive: growth inhibition [1] -8.92% | growth inhibition [2] -10.4% | viability increase [3] -1.07% | viability [4] 102% | viability [5] 94.3% | inhibition [6] 2.87% | RAM network inhibition [7] 2.97%

Cc1cc(-c2nnc(-c3cc4ccccc4oc3=O)o2)c(C)n1-c1ccccc1
inactive: growth inhibition [1] -0.055% | growth inhibition [2] -2.88% | viability increase [3] -2.92% | viability [4] 79.7% | viability [5] 79.1% | inhibition [6] 3.04% | RAM network inhibition [7] 3.21%

Cn1c(C(=O)N2CCN(Cc3ccc4c(c3)OCO4)CC2)cc2c(=O)n(C)c3ccccc3c21
inactive: growth inhibition [1] -1.14% | growth inhibition [2] 0.725% | viability increase [3] -1.54% | viability [4] 67.9% | viability [5] 71.9% | inhibition [6] 3.29% | RAM network inhibition [7] 0.67%

CCCNc1nc2c(c(=O)[nH]c(=O)n2C)n1Cc1cccc(Br)c1
inactive: growth inhibition [1] -4.76% | growth inhibition [2] -9.2% | viability increase [3] -2.4% | viability [4] 97.8% | viability [5] 92.6% | inhibition [6] 3.46% | RAM network inhibition [7] 7.91%

OCC1(C2=NOC(O)(C(F)(F)F)C2)CCCCC1 (configuration not stated)
inactive: growth inhibition [1] -7.57% | growth inhibition [2] -22.3% | viability increase [3] 1.19% | viability [4] 101% | viability [5] 101% | inhibition [6] 2.09% | RAM network inhibition [7] 3.18%

Cc1nc2ccccc2c2oc(C(=O)N3CCN(C4CCCCC4)CC3)cc12
inactive: growth inhibition [1] 7.91% | growth inhibition [2] 8.38% | viability increase [3] -3.69% | viability [4] 44.1% | viability [5] 57.5% | inhibition [6] 0.555% | RAM network inhibition [7] 3.92%

CCc1ccccc1NC(=O)c1cc(-c2cccc(O)c2)on1
inactive: growth inhibition [1] -21.2% | growth inhibition [2] -5.59% | viability increase [3] -1.49% | viability [4] 98% | viability [5] 96% | inhibition [6] 4.72% | RAM network inhibition [7] 8.2%

From PubChem BioAssay
